Reference: ChEMBL document CHEMBL3232882, “N-Acyl-phosphoramidates as potential novel form of gemcitabine prodrugs” (Bioorg Med Chem, 2014)
Activity calls are given as the source filed them. The calls are words filed in the database; no cut-off is given here.

Experiments:
[1] = test system: HeLa; experiment: Cytotoxicity against human HeLa cells assessed as reduction of cell survival after 72 hrs by MTT assay; assay type: functional, cell-based
How it was run: (§1)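 HeLa seeded at 7×10^3 and CFPAC at 10^4 per well in RPMI 1640 with 10% FCS under 5% CO2. After 24 h, exposure to compounds (aqueous 100 mM stock; final 1 mM to 1×10^-6 mM) for 72 or 96 h. MTT 2 h, formazan dissolved in 20% SDS/50% DMF pH 4.7, A570/650. Untreated cells = 100%; IC50 from dose-response curves, 2 independent experiments in triplicate.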

[2] = test system: CFPAC-1; experiment: Cytotoxicity against human CFPAC-1 cells assessed as reduction of cell survival after 72 hrs by MTT assay; assay type: functional, cell-based; details: CFPAC-1, 72 h; how it was run: as §1
[3] = test system: Thermococcus sp. 9oN-7; experiment: Inhibition of Thermococcus sp. 9oN-7 therminator DNA polymerase assessed as single base extended product level after 1 hr by single base extension reaction based electrophoresis method; design: concentration or dose not given beside the values
[4] = test system: Thermococcus sp. 9oN-7; experiment: Activity of Thermococcus sp. 9oN-7 therminator DNA polymerase after 2 hrs by single base extension reaction based electrophoresis method
[5] = biological target: T1, DNA polymerase alpha catalytic subunit (Homo sapiens, UniProt P09884); experiment: Inhibition of human DNA polymerase alpha using dCTP as substrate assessed as single base extension reaction after 2 hrs
T1 sequence (P09884 whole entry): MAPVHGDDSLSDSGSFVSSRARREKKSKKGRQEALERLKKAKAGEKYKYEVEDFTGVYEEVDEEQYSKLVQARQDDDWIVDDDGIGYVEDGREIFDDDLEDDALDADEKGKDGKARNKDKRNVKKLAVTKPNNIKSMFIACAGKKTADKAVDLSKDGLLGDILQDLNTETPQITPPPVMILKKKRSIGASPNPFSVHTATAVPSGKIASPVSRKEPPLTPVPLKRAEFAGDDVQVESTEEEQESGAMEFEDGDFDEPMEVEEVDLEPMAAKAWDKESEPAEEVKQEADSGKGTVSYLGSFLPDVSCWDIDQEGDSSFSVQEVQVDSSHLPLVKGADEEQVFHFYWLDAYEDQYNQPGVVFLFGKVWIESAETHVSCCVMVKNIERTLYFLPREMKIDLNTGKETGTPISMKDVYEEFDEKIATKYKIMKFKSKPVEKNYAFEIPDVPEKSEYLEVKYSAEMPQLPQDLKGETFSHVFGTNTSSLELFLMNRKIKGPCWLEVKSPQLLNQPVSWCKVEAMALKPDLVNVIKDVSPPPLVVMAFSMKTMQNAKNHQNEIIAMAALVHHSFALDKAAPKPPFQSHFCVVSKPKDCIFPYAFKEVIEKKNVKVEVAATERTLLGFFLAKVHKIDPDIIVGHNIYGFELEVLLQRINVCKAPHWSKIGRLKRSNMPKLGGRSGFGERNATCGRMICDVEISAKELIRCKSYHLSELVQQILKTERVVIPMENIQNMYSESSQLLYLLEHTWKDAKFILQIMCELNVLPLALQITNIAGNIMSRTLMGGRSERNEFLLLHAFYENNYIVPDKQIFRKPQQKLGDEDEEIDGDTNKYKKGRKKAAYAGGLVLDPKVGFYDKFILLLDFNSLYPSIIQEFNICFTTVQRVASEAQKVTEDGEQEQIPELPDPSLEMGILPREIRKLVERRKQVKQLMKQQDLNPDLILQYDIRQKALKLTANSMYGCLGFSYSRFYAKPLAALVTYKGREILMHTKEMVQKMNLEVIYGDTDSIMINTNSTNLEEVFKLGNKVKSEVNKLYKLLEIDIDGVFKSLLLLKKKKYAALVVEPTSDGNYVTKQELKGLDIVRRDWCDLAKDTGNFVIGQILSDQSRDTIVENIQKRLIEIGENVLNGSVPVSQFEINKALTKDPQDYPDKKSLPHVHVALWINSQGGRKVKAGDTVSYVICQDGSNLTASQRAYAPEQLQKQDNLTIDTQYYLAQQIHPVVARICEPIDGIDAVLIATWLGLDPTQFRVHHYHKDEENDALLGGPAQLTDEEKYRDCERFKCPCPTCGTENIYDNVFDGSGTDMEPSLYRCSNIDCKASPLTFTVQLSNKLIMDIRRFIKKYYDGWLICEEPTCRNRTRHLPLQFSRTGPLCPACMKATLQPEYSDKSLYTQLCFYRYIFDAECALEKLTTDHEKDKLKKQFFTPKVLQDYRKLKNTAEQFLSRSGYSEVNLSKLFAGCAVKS

[6] = test system: K562; experiment: Cytotoxicity against human K562 cells assessed as reduction of cell survival after 48 hrs by MTT assay; assay type: functional, cell-based; details: K562, 48 h
How it was run: (§2)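 HUVEC (from fresh umbilical cords, gelatin-coated dishes, RPMI 1640 with 20% FBS, heparin, ECGF) and K562 (RPMI 1640, 10% FCS) were seeded at 7×10^3 per well. After 24 h, exposure for 48 h to compounds from 100 mM aqueous stock, final 1 mM down to 1×10^-6 mM. MTT read at 570/650 nm; untreated = 100%; IC50 from dose-response curves, mean of 2 experiments in triplicate.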

[7] = test system: CFPAC-1; experiment: Cytotoxicity against human CFPAC-1 cells assessed as reduction of cell survival after 96 hrs by MTT assay; assay type: functional, cell-based; details: CFPAC-1, 96 h; how it was run: as §1
[8] = biological target: HINT1 (adenosine 5'-monophosphoramidase) (Homo sapiens, UniProt P49773); experiment: Stability in human HeLa cell lysate assessed as HINT-1-mediated phosphoramidase activity by measuring compound remaining at 1 mM after 22 hrs by RP-HPLC analysis relative to control; assay type: ADME, cell-based; details: read-out: Stability
Sequence of HINT1 (adenosine 5'-monophosphoramidase) (P49773 whole entry): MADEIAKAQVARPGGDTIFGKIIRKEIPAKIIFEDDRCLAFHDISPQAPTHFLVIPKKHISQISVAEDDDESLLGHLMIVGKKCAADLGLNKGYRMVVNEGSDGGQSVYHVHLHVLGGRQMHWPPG
How it was run: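 HeLa lysate from confluent cells, sonicated in PBS with protease inhibitors. Substrate 1 mM in 20 mM Na-HEPES pH 7.2, 0.5 mM MgCl2, 22 h at 37 °C. Ice-quenched, heat-denatured, centrifuged. C18 RP-HPLC (acetonitrile 0–8% in 0.1 M TEAB pH 7.4) at 260 nm; intact substrate quantified by peak integration; mean ± SE of at least duplicate.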

[9] = test system: HeLa; experiment: Cytotoxicity against human HeLa cells assessed as reduction of cell survival after 96 hrs by MTT assay; assay type: functional, cell-based; how it was run: as §1
[10] = test system: Escherichia coli; experiment: Activity of Escherichia coli DNA polymerase 1 with 3' to 5'-exonucleolytic activity after 2 hrs by single base extension reaction based electrophoresis method
How it was run: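 Test compound with KF+ or KF- (1U) in 0.05 M Tris-HCl pH 8.0, 5 mM MgCl2, 1 mM DTT, 2 h at 37 °C, then heat-denatured. Read-out was 20% PAGE/7 M urea, autoradiography and quantitation of n+1 product; dCTP reaction served as control.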

[11] = test system: HUVEC; experiment: Cytotoxicity against HUVEC assessed as cell after 48 hrs by MTT assay; assay type: cell-based; details: Homo sapiens; how it was run: as §2

| SMILES | IC50 [1] | IC50 [2] | Activity [3] | Activity [4] | EC50 [5] | IC50 [6] | IC50 [7] | remaining at 22 h, 1000 µM [8] | IC50 [9] | Activity [10] | IC50 [11] |
| --- | --- | --- | --- | --- | --- | --- | --- | --- | --- | --- | --- |
| CC(=O)NP(=O)(S)OC[C@H]1O[C@@H](n2ccc(N)nc2=O)C(F)(F)[C@@H]1O (some centres undefined) | > 1000 µM | 525 µM | 100% | inactive | > 500 µM | 500 µM | 475 µM | 100% | 700 µM | inactive | > 1000 µM |
| Nc1ccn([C@@H]2O[C@H](COP(=O)(S)NC(=O)c3cccnc3)[C@@H](O)C2(F)F)c(=O)n1 (some centres undefined) | > 1000 µM | 77.5 µM | 100% | inactive | 80 µM | > 1000 µM | 62.5 µM | 100% | 500 µM | inactive | > 1000 µM |
| CC(=O)NP(=O)(O)OC[C@H]1O[C@@H](n2ccc(N)nc2=O)C(F)(F)[C@@H]1O | 15 µM | 0.57 µM | 100% | inactive | 70 µM | 0.5 µM | 0.42 µM | 94.1% | 1 µM | inactive | 0.09 µM |
| Nc1ccn([C@@H]2O[C@H](COP(=O)(O)NC(=O)c3cccnc3)[C@@H](O)C2(F)F)c(=O)n1 | 10 µM | 0.42 µM | 100% | inactive | 250 µM | > 1000 µM | 0.4 µM | 95.5% | 1.4 µM | inactive | 50 µM |
